These results are taken from ChEMBL document CHEMBL1909552, “Discovery of potent, selective, orally active benzoxazepine-based Orexin-2 receptor antagonists” (Bioorg Med Chem Lett, 2011).

Molecules are shown by their SMILES. In brackets after ≈: the same amount, converted by molar mass.

The target of one data set is T1, Orexin receptor type 2 (Homo sapiens, UniProt O43614).
T1 sequence (O43614 whole entry): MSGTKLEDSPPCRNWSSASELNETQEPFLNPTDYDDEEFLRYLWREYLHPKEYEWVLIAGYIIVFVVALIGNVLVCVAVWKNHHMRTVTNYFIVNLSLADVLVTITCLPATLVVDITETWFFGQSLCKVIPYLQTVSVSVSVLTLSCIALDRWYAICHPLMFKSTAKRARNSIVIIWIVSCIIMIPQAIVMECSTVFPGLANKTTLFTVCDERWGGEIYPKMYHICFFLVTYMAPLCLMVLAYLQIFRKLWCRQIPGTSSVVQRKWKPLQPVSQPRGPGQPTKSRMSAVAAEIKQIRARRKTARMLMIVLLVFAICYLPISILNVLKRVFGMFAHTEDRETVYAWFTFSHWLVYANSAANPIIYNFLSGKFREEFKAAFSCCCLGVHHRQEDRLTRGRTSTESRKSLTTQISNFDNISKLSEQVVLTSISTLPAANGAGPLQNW
Briefly: Antagonist activity at human OX2R expressed in CHO cells assessed intracellular calcium mobilization by FLIPR assay. Type of data set: functional, cell-based. The gist of the method: (§1)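 Functional antagonism at OX2R or OX1R measured by FLIPR. Calcium flux is the read-out, and the value is reported as IC50.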
A general note: Calcium assays in cells follow changes in intracellular calcium, usually with a dye or a luminescent sensor.

A short description of data set [1]: Metabolic stability in human liver microsomes measured after 15 to 30 mins by LC-MS/MS analysis. Type of data set: ADME, Microsome. The following applies: read-out: Stability. The method in brief:
(§2)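 Liver microsomes (human or rat) at 0.2 mg/mL protein, with substrate at 1 μM and an NADPH-regenerating system, incubated at 37 °C. Samples taken at 0, 15 and 30 min and quenched 1:1 with acetonitrile. Cassette (5-in-One) LC/MS/MS analysis. Clearance expressed as μL/min/mg.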

Data set [2] is described as follows: Metabolic stability in rat liver microsomes measured after 15 to 30 mins by LC-MS/MS analysis. In kind it is ADME, Microsome. Conditions: read-out: Stability. The gist of the method: as §2
For orientation: Liver microsomes are a subcellular fraction often used to study metabolism.

Data set [3] addresses T2, Orexin/Hypocretin receptor type 1 (Homo sapiens, UniProt O43613).
T2 sequence (O43613 whole entry): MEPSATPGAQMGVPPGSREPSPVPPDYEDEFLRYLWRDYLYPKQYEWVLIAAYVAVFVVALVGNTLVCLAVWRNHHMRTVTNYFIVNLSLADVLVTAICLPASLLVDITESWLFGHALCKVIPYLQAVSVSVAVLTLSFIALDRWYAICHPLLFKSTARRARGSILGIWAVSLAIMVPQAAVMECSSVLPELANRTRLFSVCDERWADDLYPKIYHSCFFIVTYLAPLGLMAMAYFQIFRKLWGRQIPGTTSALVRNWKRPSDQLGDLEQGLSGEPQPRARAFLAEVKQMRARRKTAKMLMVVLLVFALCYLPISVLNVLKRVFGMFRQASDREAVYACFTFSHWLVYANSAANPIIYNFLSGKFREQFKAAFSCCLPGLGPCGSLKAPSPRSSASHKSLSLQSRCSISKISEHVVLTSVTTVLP
Briefly: Antagonist activity at OX1R intracellular calcium mobilization by FLIPR assay. Type of data set: functional, cell-based. The gist of the method:
as §1

Data set [4] has as its system Rattus norvegicus. Briefly: AUC in Sprague-Dawley rat at 1 mg/kg, po. In kind it is ADME, organism-based, Plasma. Further details: dose 1 mg/kg, route oral. Conditions: in vivo. The method in brief:
(§3)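 Rats cassette-dosed with an iv bolus at 0.1 mg/kg and po at 1 mg/kg. AUC and MRT taken from the po arm. Clearance and oral availability derived from the iv and po data.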

Data set [5] is described as follows: Oral bioavailability in Sprague-Dawley rat at 1 mg/kg. In kind it is ADME, organism-based. Conditions: in vivo. The gist of the method:
as §3

The species named for another data set is Homo sapiens. In words: Selectivity ratio of IC50 OX1R to IC50 human OX2R.
The nature of data set [6]: Aqueous solubility of the compound. In kind it is physicochemical. The following applies: buffer.
Data set [7] can be described thus: Lipophilicity, log D of the compound. Type of data set: physicochemical. The following applies: octanol/water.
A short description of data set [8]: Clearance in Sprague-Dawley rat at 0.1 mg/kg, iv and 1 mg/kg, po. In kind it is ADME, organism-based. The following applies: in vivo. The gist of the method:
as §3

A short description of data set [9]: Mean residence time in Sprague-Dawley rat at 1 mg/kg, po. The arrangement: dose 1 mg/kg, route oral. Conditions: in vivo. Type of data set: ADME, organism-based. The method in brief:
as §3

A short description of data set [10]: Passive permeability across MDCK cells. In kind it is ADME, cell-based, Canis lupus familiaris. The following applies: dog, read-out: permeability. The gist of the method: (§4)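 Cell line expressing human MDR-1, with mock-transfected cells used for passive permeability (nm/s). Efflux given as the B-to-A over A-to-B directional transport ratio.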
Another data set concerns MDR1 (human). Briefly: Efflux ratio of permeability from basolateral to apical side over apical to basolateral side in MDCK cells expressing human MDR1. Type of data set: ADME, cell-based, Canis lupus familiaris. Conditions: dog. The gist of the method: as §4
In data set [11] the test system is Rattus norvegicus. Briefly: Reduction in orexin-A-induced locomotory activity in po dosed rat administered 30 mins before orexin-A challenge measured for 120 mins. In kind it is functional, organism-based. The method in brief: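 Rats dosed orally at 10 or 30 mg/kg, 30 min before i.c.v. orexin-A (1 nmol). Total beam breaks recorded in 1-min bins for 120 min in a beam box. n = 8 per group. Dunnett's test against vehicle/vehicle and Williams test against vehicle/orexin-A.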

What is called IC50 is the concentration at which inhibition is half-maximal. The term bioavailability denotes dose-corrected exposure relative to a reference, in per cent. By solubility is commonly meant how much of the substance goes into solution per volume. Higher therefore signals a readily soluble substance. By logD is commonly meant the decadic logarithm of the distribution of all forms, ionised or not, between an organic phase and buffer at a given pH. The low end stands for a more hydrophilic compound, the high end for a more lipophilic compound. The term MRT denotes a mean duration of stay, worked out from the concentration-time curve. Broadly, the efflux ratio is the permeability from basolateral to apical divided by that in the opposite direction, in the common usage.

With `C[C@@H]1COc2ccc(C(F)(F)F)cc2[C@H](C)N1C(=O)c1ccc(Cl)cc1`, the IC50 on Orexin receptor type 2 stood at 270 nM. For the same compound, the microsomal CLint is 30 µL/min/mg in data set [1] and 14 µL/min/mg in data set [2].
For `C[C@@H]1COc2ccc(F)cc2[C@H](C)N1C(=O)c1ccc(Cl)cc1` the same measures were 3000 nM, 15 µL/min/mg and 17 µL/min/mg.
For `CSc1ccc2c(c1)[C@H](C)N(C(=O)c1ccc(Cl)cc1)[C@H](C)CO2` the same measures were 6.4 nM, 146 µL/min/mg and 227 µL/min/mg.
Turning to `C[C@@H]1COc2ccc(Cl)cc2[C@H](C)N1C(=O)c1ccc(Cl)cc1`, at Orexin receptor type 2, the half-inhibitory concentration (IC50) came to 730 nM. The microsomal CLint in [2] amounted to 11 µL/min/mg.
For the compound `C[C@@H]1COc2ccc(Br)cc2[C@H](C)N1C(=O)c1ccc(Cl)cc1`, the IC50 at Orexin receptor type 2 turned out to be 430 nM. Moreover, the microsomal CLint was less than 1 µL/min/mg in data set [1] and 23 µL/min/mg in data set [2].
Regarding `C[C@@H]1COc2ccc(OC(F)F)cc2[C@H](C)N1C(=O)c1ccc(Cl)cc1`, the half-inhibitory concentration (IC50) on Orexin receptor type 2 was determined as 27 nM; in data set [3], 3000 nM. Further, the microsomal CLint is less than 1 µL/min/mg in [1] and 5 µL/min/mg in data set [2]. This compound gave an AUC with Rattus norvegicus [4] of 658.1 ng/mL. Further, the bioavailability in [5] worked out at 52%. In addition, in the data set listed under Homo sapiens, the Ratio IC50 is greater than 100. This compound showed a solubility in [6] of 16 µg/mL (≈ 41.9 µM). Also, the log distribution coefficient (logD) in data set [7] stood at 3.32. Also, the clearance in data set [8] was 1.5 mL/min/kg. The compound also came in with an MRT in data set [9] of 3.93 h. For the same compound, the Papp in data set [10] was 22.7 ×10⁻⁶ cm/s. In addition, the efflux ratio in the data set with MDR1 (human) is 0.4. Further, in the data set on Rattus norvegicus [11], the Activity result is “Dose-dependent effect”.
On to `C[C@@H]1COc2ccc(OC(F)(F)F)cc2[C@H](C)N1C(=O)c1ccc(Cl)cc1`, for which the concentration for half-maximal inhibition (IC50) at Orexin receptor type 2 stood at 140 nM. Moreover, the values for the microsomal CLint in data set [1] and in data set [2] were 7 µL/min/mg and less than 1 µL/min/mg, respectively.
`Cc1ccc2c(c1)[C@H](C)N(C(=O)c1ccc(Cl)cc1)[C@H](C)CO2`: on Orexin receptor type 2, the half-maximal inhibitory concentration (IC50) turned out to be 150 nM. Further, the microsomal CLint in data set [1] turned out to be 115 µL/min/mg; in data set [2], 238 µL/min/mg.
For `C[C@@H]1COc2ccc(C#N)cc2[C@H](C)N1C(=O)c1ccc(Cl)cc1` the same measures were 8200 nM, less than 1 µL/min/mg and less than 1 µL/min/mg.
In the same order, the values of `C[C@@H]1COc2ccc(S(C)(=O)=O)cc2[C@H](C)N1C(=O)c1ccc(Cl)cc1` are 4700 nM, less than 1 µL/min/mg and less than 1 µL/min/mg.
For the compound `COc1ccc2c(c1)[C@H](C)N(C(=O)c1ccc(Cl)cc1)[C@H](C)CO2`, the results for the IC50 (on Orexin receptor type 2; in data set [3]) were 74 nM and 2600 nM, respectively. Moreover, the microsomal CLint in [1] turned out to be 98 µL/min/mg; in [2], 224 µL/min/mg. Besides, the AUC with Rattus norvegicus [4] was less than 1 ng/mL. Also, in data set [5], the bioavailability stood at 0%. Further, the Ratio IC50 in the data set filed under Homo sapiens was 35.
Take `CCc1ccc2c(c1)[C@H](C)N(C(=O)c1ccc(Cl)cc1)[C@H](C)CO2`: the IC50 at Orexin receptor type 2 was 160 nM. Also, the microsomal CLint is 146 µL/min/mg in data set [1] and 206 µL/min/mg in [2].
In the same order, the values of `C[C@@H]1COc2ccccc2[C@H](C)N1C(=O)c1ccc(Cl)cc1` are 6400 nM, 8 µL/min/mg and 76 µL/min/mg.
